Assay results as given in paper PMC9907348 (Molecular Pharmaceutics, 2023).

Assay: Intravital two-photon microscopy of renal disposition
Type: in vivo, Munich Wistar Frömter rats
Settings: rat; for course of subapical brush border fluorescence / vascular fluorescence after infusion: single iv bolus ∼300 μg/kg; for course of subapical brush border fluorescence: infusion movie ∼2 min 10 s to 300 s
How it was run: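 Munich Wistar Frömter rats (9–12 weeks), fed ad libitum, with temperature monitored. Outer-cortex glomeruli with visible S1 proximal tubule openings were marked before a bolus of TAMRA- or TAMRA/QSY7-labelled peptide via an indwelling jugular line. 40 kDa FITC-dextran outlined the brush border. Two-photon excitation was at 800 nm (2.0% transmissivity), imaging for ~60 min. Fluorescence was measured over capillary-loop and subapical brush border regions.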

[1] = iv, intravital two-photon microscopy
[2] = intravital two-photon microscopy
[3] = iv, postinjection, 40 kDa FITC-dextran given just before

**Q.** For 5-TAMRA exenatide [TAMRA-Ex], which glomerular filtration [1] is on record?
**A.** rapid glomerular filtration

**Q.** What about the “proximal tubule (PTEC) binding and endocytosis” value [1] of the same substance?
**A.** rapid and extensive proximal tubule binding and endocytosis

**Q.** And the “course of subapical brush border fluorescence” value?
**A.** rapid appearance

**Q.** And the “vascular fluorescence after infusion” value [2]?
**A.** immediate and pronounced detection of fluorescence

**Q.** For 5-TAMRA-QSY7 exenatide [FRET-Ex], which “time at which fluorescence was detected within apical vesicular arrangements” value [3] is on record?
**A.** ≤ 80 s

**Q.** And the “time at which fluorescence within apical vesicular arrangements became marked” value [3]?
**A.** ≤ 200 s

**Q.** What about the “course of subapical brush border fluorescence” value of the same substance?
**A.** protracted linear increase

**Q.** And the “vascular fluorescence after infusion” value [2]?
**A.** virtually undetectable
